Reference: publication PMC3217903 (Biochemistry, 2011)

B1: PLCδ1: PH domain of mouse PLCδ1 (residues 12–142), PI(4,5)P2-specific control (protein, UniProt Q8R3B1 12-142, looked up, fragment)
chain: GLQDDPDLQALLKGSQLLKVKSSSWRRERFYKLQEDCKTIWQESRKVMRSPESQLFSIEDIQEVRMGHRTEGLEKFARDIPEDRCFSIVFKDQRNTLDLIAPSPADVQHWVQGLRKIIDRSGSMDQRQKLQ
modifications: PH domain
B2: WT: native PH domain of human GRP1 (residues 255–392), GST-fusion purified; citrine fusion in cells (protein, UniProt O43739 255-392, looked up, fragment)
chain: GNDLTHTFFNPDREGWLLKLGGGRVKTWKRRWFILTDNCLYYFEYTTDKEPRGIIPLENLSIREVEDPRKPNCFELYNPSHKGQVIKACKTEADGRVVEGNHVVYRISAPSPEEKEEWMKSIKASISRDPFYDMLATR
modifications: PH domain GST or citrine fusion

Columns and labels:
[1] = Stopped-flow association and dissociation kinetics, PM; format: binding
Outline: (§1)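 Stopped-flow FRET in binding buffer plus 10 mM DTT, 25°C, on plasma-membrane-mimic vesicles. Association: 0.5 μM PH domain mixed with vesicles (300 μM total lipid, 3 μM accessible PIP); kon from the dominant fast phase of a double-exponential fit. Dissociation: preformed complex mixed with excess IP6 (PI(3,4,5)P3: 10 mM wild type, 20 mM mutants; PI(4,5)P2: 8 mM). KD = koff/kon; ≥3 runs averaged.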

[2] = IP6 binding to free PH domain, intrinsic tryptophan fluorescence titration; conditions: read-out: KD(IP6); free PH domain 0.5 μM, 25°C, binding buffer plus 10 mM DTT
Outline: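 GST-fused PH domain (0.5 μM) titrated with IP6. Intrinsic Trp excitation 284 nm; emission 322 nm (GRP1) or 340 nm (PLCδ1). A parallel control with sodium phosphate at six times the IP6 concentration is subtracted after dilution correction. KD from nonlinear least-squares hyperbolic fit. Triplicate titrations, mean ±1 SD; reported constants average ≥3 independent fits.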

NIH 3T3 cells = experiment: Live cell imaging of plasma membrane targeting of citrine-coupled PH domains; format: cell-based; conditions: serum-starved NIH 3T3 cells
Outline: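 NIH 3T3 fibroblasts grown in DMEM with 10% FBS and transfected with Lipofectamine 2000 (4 μg DNA) with N-terminal citrine–PH fusions. Replated 24–48 h post-transfection, then serum-starved 6 h in DMEM with 0.2% BSA at 37°C. Imaged live by wide-field fluorescence microscopy in HEPES-buffered HBSS, pH 7.4, with 0.01% BSA.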

[3] = Stopped-flow association and dissociation kinetics, PM; format: binding; remark: listed apart in the source
Outline: as §1

[4] = Competitive displacement assay; format: binding; conditions: ratio of equilibrium KD values
Outline: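 Human GRP1 PH (residues 255–392) or mouse PLCδ1 PH (12–142) GST fusions, made in E. coli BL21. Sonicated vesicles mimic the plasma membrane (PE/PC/PS/PI/SM/CH/dPE/PIPn, 27.5/10.5/21/4.5/4.5/25/5/2 mol%). Sample: 0.5 μM protein, 300 μM total lipid, 3 μM accessible PI(4,5)P2 or PI(3,4,5)P3, pH 7.4 HEPES/KCl buffer plus 10 mM DTT, 25°C. IP6 titrated while FRET decrease is monitored. Protein-free control subtracted. KD(PIPn) calculated from fitted KI(IP6)app and KD(IP6).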

| Molecule | kon ([1]; PM(+)PI(4,5)P2, 25°C) | koff ([1]; PM(+)PI(4,5)P2, excess IP6, 25°C) [s⁻¹] | Kd ([1]; read-out: KD (koff/kon), PM(+)PI(4,5)P2, calculated from kinetic constants) [nM] | Kd [2] [nM] | relocation from plasma membrane to cytoplasm on PI(4,5)P2 hydrolysis (NIH 3T3 cells; 20 μM ionomycin, 2 mM extracellular Ca2+, three minute) | cellular distribution in resting cells (NIH 3T3 cells; citrine fusion) | kon ([3]; PM(+)PI(3,4,5)P3, 25°C) | koff ([3]; PM(+)PI(3,4,5)P3, excess IP6, 25°C) [s⁻¹] | Kd ([3]; read-out: KD (koff/kon), PM(+)PI(3,4,5)P3, calculated from kinetic constants) [nM] | weaker binding of membrane-bound PI(4,5)P2 than PI(3,4,5)P3 [4] |
| --- | --- | --- | --- | --- | --- | --- | --- | --- | --- | --- |
| B1 | 180 ± 10 ×10^6 M^−1 s^−1 | 15 ± 1 | 81 ± 5 | 4000 ± 1000 | fully relocates | targeted to plasma membrane | – | – | – | – |
| B2 | – | – | – | 20000 ± 3000 | – | – | 14 ± 1 ×10^6 M^−1 s^−1 | 0.79 ± 0.01 | 55 ± 1 | over 200 fold |
